The values below come from ChEMBL document CHEMBL1949540, “Dihydroagarofuran derivatives from the dried roots of Tripterygium wilfordii” (2012).

Calls of active or inactive are those of the source. The calls are words filed in the database; no cut-off is given here.

One assay concerns Human alphaherpesvirus 2. Kind of assay: Antiherpetic activity against HSV2 at 0.5 mg/ml by MTT assay. Type of assay: functional. The essentials: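 Activity against HSV2 was assayed by a previously reported procedure. The initial concentration of test samples and of the acyclovir positive control was 0.5 mg/mL, and samples were tested at several concentration levels. Each level had four independent experiments. The end-point was an MTT assay read as optical density.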
Take `CC(=O)OC[C@]12[C@H](OC(C)=O)[C@H](OC(C)=O)[C@@H]3[C@@H](OC(=O)c4ccccc4)[C@@]14O[C@@]3(C)COC(=O)c1cccnc1C(C)C(C)C(=O)O[C@@H]([C@H](OC(C)=O)[C@@H]2OC(C)=O)[C@]4(C)O` (stereo not given in full): the inhibition at 500 µg/mL came to 22.3%.
As to `CC(=O)OC[C@]12[C@H](OC(C)=O)C(=O)[C@@H]3[C@@H](OC(C)=O)[C@@]14O[C@@]3(C)COC(=O)c1cccnc1CCC(C)(OC(C)=O)C(=O)O[C@@H]([C@H](OC(=O)c1ccoc1)[C@@H]2OC(C)=O)[C@]4(C)O` (stereo not given in full), the inhibition result is “inactive”.
On to `CC(=O)OC[C@]12[C@H](OC(C)=O)[C@H](OC(C)=O)[C@@H]3[C@@H](OC(C)=O)[C@@]14O[C@@]3(C)COC(=O)c1cccnc1CC[C@H](C)C(=O)O[C@@H]([C@H](OC(C)=O)[C@@H]2OC(C)=O)[C@]4(C)O`, for which the inhibition entry was “inactive”.
Turning to `CC(=O)OC[C@]12[C@H](OC(C)=O)[C@H](OC(C)=O)[C@@H]3[C@@H](OC(C)=O)[C@@]14O[C@@]3(C)COC(=O)c1cccnc1CCC(C)(OC(=O)c1ccoc1)C(=O)O[C@@H]([C@H](OC(=O)c1ccccc1)[C@@H]2OC(C)=O)[C@]4(C)O` (stereo not given in full), the inhibition entry was “inactive”.
Still for that read-out and setting: the same measure for `CC(=O)OC[C@]12[C@H](OC(C)=O)[C@H](OC(=O)c3ccccc3)[C@@H]3[C@@H](O)[C@@]14O[C@@]3(C)COC(=O)c1cccnc1CC[C@H](C)C(=O)O[C@@H]([C@H](OC(C)=O)[C@@H]2OC(C)=O)[C@]4(C)O`: “inactive”; for `CC(=O)OC[C@]12[C@H](OC(C)=O)[C@H](OC(C)=O)[C@@H]3[C@@H](O)[C@@]14O[C@@]3(C)COC(=O)c1cccnc1C(C)C(C)C(=O)O[C@@H]([C@H](OC(C)=O)[C@@H]2OC(C)=O)[C@]4(C)O` (stereo not given in full): “inactive”; for `CC1(C)O[C@]23[C@H](OC(=O)c4cccnc4)[C@H]1C[C@H](OC(=O)/C=C/c1ccccc1)[C@]2(C)[C@@H](OC(=O)c1ccccc1)CC[C@]3(C)O`: “inactive”.
`CC(=O)OC[C@]12[C@H](OC(C)=O)[C@H](OC(C)=O)[C@@H]3[C@@H](OC(C)=O)[C@@]14O[C@@]3(C)COC(=O)c1cccnc1CCC(C)(O)C(=O)O[C@@H]([C@H](OC(=O)c1ccccc1)[C@@H]2OC(C)=O)[C@]4(C)O` (stereo not given in full): the inhibition entry is “inactive”.
Same read-out and setting: the entry for `CC(=O)OC[C@]12[C@H](OC(C)=O)[C@H](OC(=O)c3cccnc3)[C@@H]3[C@@H](OC(C)=O)[C@@]14O[C@@]3(C)COC(=O)c1cnccc1C(C)C(C)C(=O)O[C@@H]([C@H](OC(C)=O)[C@@H]2OC(C)=O)[C@]4(C)O` (stereo not given in full) is “inactive”; for `CC(=O)OC[C@]12[C@H](OC(C)=O)[C@H](OC(C)=O)[C@@H]3[C@@H](OC(C)=O)[C@@]14O[C@@]3(C)COC(=O)c1cccnc1CCC(C)C(=O)O[C@@H]([C@H](OC(=O)c1ccccc1)[C@@H]2OC(C)=O)[C@]4(C)O` (stereo not given in full) it is “inactive”; for `CC(=O)OC[C@]12[C@H](OC(C)=O)[C@H](OC(C)=O)[C@@H]3[C@@H](OC(C)=O)[C@@]14O[C@@]3(C)COC(=O)c1cccnc1CCC(C)(O)C(=O)O[C@@H]([C@H](O)[C@@H]2OC(C)=O)[C@]4(C)O` (stereo not given in full) it is “inactive”.
`CC(=O)OC[C@]12[C@H](OC(C)=O)[C@H](OC(C)=O)[C@@H]3[C@@H](OC(C)=O)[C@@]14O[C@@]3(C)COC(=O)c1cccnc1CCC(C)(O)C(=O)O[C@@H]([C@H](OC(=O)c1ccco1)[C@@H]2OC(C)=O)[C@]4(C)O` (stereo not given in full): the inhibition entry was “inactive”.
On the same count and under the same terms, the entry for `CC(=O)OC[C@]12[C@H](OC(C)=O)[C@H](OC(C)=O)[C@@H]3[C@@H](OC(C)=O)[C@@]14O[C@@]3(C)COC(=O)c1cccnc1CCC(C)C(=O)O[C@@H]([C@H](OC(=O)c1ccco1)[C@@H]2OC(C)=O)[C@]4(C)O` (stereo not given in full) is “inactive”.
On the same count and under the same terms, the entry for `CC(=O)OC[C@]12[C@H](OC(C)=O)[C@H](OC(C)=O)[C@@H]3[C@@H](OC(C)=O)[C@@]14O[C@@]3(C)COC(=O)c1cccnc1C(C)C(C)C(=O)O[C@@H]([C@H](OC(C)=O)[C@@H]2OC(C)=O)[C@]4(C)O` (stereo not given in full) is “inactive”.
Take `CC(=O)OC[C@]12[C@H](OC(C)=O)[C@H](OC(C)=O)[C@@H]3[C@@H](OC(C)=O)[C@@]14O[C@@]3(C)COC(=O)c1cccnc1CCC(C)(OC(C)=O)C(=O)O[C@@H]([C@H](OC(=O)c1ccoc1)[C@@H]2OC(C)=O)[C@]4(C)O` (stereo not given in full): the inhibition result was “inactive”.
`CC(=O)OC[C@]12[C@H](OC(C)=O)[C@H](OC(C)=O)[C@@H]3[C@@H](OC(=O)c4ccccc4)[C@@]14O[C@@]3(C)COC(=O)c1cccnc1C(C)C(C)C(=O)O[C@@H]([C@H](OC(C)=O)[C@@H]2OC(=O)c1ccccc1)[C@]4(C)O` (stereo not given in full): the inhibition entry is “inactive”.
Same read-out and setting: the entry for `CC(=O)OC[C@]12[C@H](OC(C)=O)[C@H](OC(C)=O)[C@@H]3[C@@H](OC(C)=O)[C@@]14O[C@@]3(C)COC(=O)c1cnccc1C(C)C(C)C(=O)O[C@@H]([C@H](OC(C)=O)[C@@H]2OC(C)=O)[C@]4(C)O` (stereo not given in full) is “inactive”.
The compound `Nc1nc2c(ncn2COCCO)c(=O)[nH]1` [ACYCLOVIR] showed an inhibition at 500 µg/mL of 66.3%.

The test system of a further assay is Human alphaherpesvirus 2. Kind of assay: Antiherpetic activity against HSV2 at 0.25 mg/ml by MTT assay. In kind it is functional. In a few lines:
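Anti-HSV2 test run by a previously reported method. Samples started at an initial concentration of 0.25 mg/mL and were assayed at several concentration levels. Four independent experiments were run at each level. Acyclovir was the positive control. The read-out was an MTT assay, with optical density measured on a multimode plate reader.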
Take `CC1(C)O[C@]23[C@H](OC(=O)c4cccnc4)[C@H]1C[C@H](OC(=O)c1ccccc1)[C@]2(C)[C@@H](OC(=O)c1ccccc1)CC[C@]3(C)O` [REGELIDINE]: testing at 250 µg/mL gave an inhibition of 31.7%.
For `Nc1nc2c(ncn2COCCO)c(=O)[nH]1` [ACYCLOVIR], 250 µg/mL produced 60.6% inhibition.
